The species named for one test is Rattus norvegicus. As to the kind of experiment: Inhibition of histamine release in rat mast cells. Type of test: functional, cell-based.
The species named for test [1] is Mus musculus. The experiment in a line: Percent inhibition of anti-CD3 mAb stimulated interleukin-4 release from […] by 10 uM. Type of test: functional. The essentials: (§1)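 D10.G4.1 Th-2 cells (4 × 10⁴/well) in medium without Rat T-STIM for 3.5 h, then exposed to drug at 10 µM for 30 min and stimulated with anti-CD3 mAb (final 1:100) for 16 h. IL-4 or IL-5 content of the supernatant is read against solvent control. Mean of three experiments, each run in duplicate.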

The species entered for test [2] is Mus musculus. As to the kind of experiment: Percent inhibition of anti-CD3 mAb stimulated interleukin-4 release from mice splenocytes by 10 uM compound. Type of test: functional.
Test [3] is filed under the species Mus musculus. As to the kind of experiment: Percent inhibition of anti-CD3 mAb stimulated interleukin-5 release from […] by 10 uM. The test is classed as functional. The essentials: as §1
For test [4], the species on record is Mus musculus. The experiment in a line: Compound was evaluated for IL 4 production inhibition from mice splenocytes stimulated by anti-CD3 mAb. Type of test: functional. The essentials: (§2)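 Th-2 clone D10.G4.1, restimulated with conalbumin (100 µg/mL) plus mitomycin C-treated AKR/J splenocytes as antigen-presenting cells, thawed and grown 3 days with Rat T-STIM. Cells at 4 × 10⁴/well, 3.5 h without T-STIM, drug 30 min (DMSO ≤0.1%). Stimulated with anti-CD3 mAb (final 1:100) for 16 h; IL-4 or IL-5 measured in supernatant. IC50 estimated over a concentration range.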

Test [5] is filed under the species Mus musculus. The experiment in a line: Compound was evaluated for IL 5 production inhibition from mice splenocytes stimulated by anti-CD3 mAb. Type of test: functional. A digest of the protocol:
as §2

Activity calls are given as the source filed them. The rule behind the calls is not given here.

For the compound `Cc1[nH]c2ccc(Cl)cc2c1CC(=O)Nc1ccncc1`, the IC50 in the test filed under Rattus norvegicus was > 10 µM. Also, the inhibition result in the test listed under Mus musculus [1] is “inactive”.
As to `COc1ccc2c(c1)c(CC(=O)Nc1ccncc1)cn2-c1ccc(F)cc1`, the inhibition at 10 µM came to 24% in the test filed under Mus musculus [2] and 22% in the test filed under Mus musculus [3].
On to `O=C(Cc1cn(-c2ccc(F)cc2)c2ccc(F)cc12)Nc1ccncc1`, for which the IC50 in the test listed under Mus musculus [4] worked out at 9.7 µM; in the test filed under Mus musculus [5], 4.56 µM. Further, the inhibition at 10 µM in the test listed under Mus musculus [2] was found to be 51%; in the test listed under Mus musculus [3] it was 71%.
In the case of `O=C(Cc1cn(Cc2ccccc2)c2ccc(Cl)cc12)Nc1ccncc1`, the inhibition at 10 µM came to 39% in the test filed under Mus musculus [2] and 49% in the test filed under Mus musculus [3].
With `COc1ccc2[nH]c(C)c(CC(=O)Nc3ccncc3)c2c1`, the inhibition result in the test filed under Mus musculus [1] was “inactive”.
For the compound `O=C(CCc1c[nH]c2ccc(Cl)cc12)Nc1ccncc1`, the inhibition at 10 µM stood at 26% in the test listed under Mus musculus [2] and 25% in the test filed under Mus musculus [3]. Also, the IC50 in the test listed under Rattus norvegicus came to 1.46 µM.
`Cc1c(CC(=O)Nc2ccncc2)c2cc(F)ccc2n1Cc1ccc(F)cc1`: the results for the IC50 in the test listed under Mus musculus [4], in the test listed under Rattus norvegicus and in the test listed under Mus musculus [5] were 10.2 µM, 0.4 µM and 7.87 µM, respectively. For the same compound, the inhibition at 10 µM in the test filed under Mus musculus [2] was found to be 49%; in the test listed under Mus musculus [3], 61%.
In the test filed under Rattus norvegicus, `O=C(Cc1c[nH]c2ccc(Cl)cc12)Nc1ccncc1` had an IC50 of 4.5 µM. The inhibition entry in the test filed under Mus musculus [1] was “inactive”.
As for `CC(C)c1ccc2[nH]cc(CC(=O)Nc3ccncc3)c2c1`, the inhibition at 10 µM in the test listed under Mus musculus [2] was 33%; in the test listed under Mus musculus [3], 29%. In the test listed under Rattus norvegicus, this compound yielded an IC50 of 4.92 µM.
As to `CC(C)c1ccc2c(c1)c(CCC(=O)Nc1ccncc1)cn2Cc1ccccc1`, inhibition in the test filed under Rattus norvegicus was half-maximal at 6 µM (IC50). Further, the inhibition entry in the test filed under Mus musculus [1] is “inactive”. Also, the inhibition at 10 µM in the test filed under Mus musculus [3] stood at 25%.
In turn, `CC(C)c1ccc2c(c1)c(CCC(=O)Nc1ccncc1)cn2Cc1ccc(F)cc1` returned an IC50 in the test filed under Rattus norvegicus of 5.34 µM. Also, the inhibition result in the test filed under Mus musculus [1] was “inactive”.
Take `COc1ccc2[nH]cc(CCC(=O)Nc3ccncc3)c2c1`: the inhibition entry in the test filed under Mus musculus [1] was “inactive”. In the test filed under Mus musculus [3], this compound gave an inhibition at 10 µM of 26%.
In the test listed under Rattus norvegicus, `Cc1c(CC(=O)Nc2ccncc2)c2cc(C(C)C)ccc2n1Cc1ccccc1` displayed an IC50 of 7.54 µM. Moreover, the inhibition entry in the test filed under Mus musculus [1] is “inactive”. In addition, the inhibition at 10 µM in the test listed under Mus musculus [3] worked out at 34%.
For `COc1ccc2c(c1)c(CCC(=O)Nc1ccncc1)cn2Cc1ccc(F)cc1`, the inhibition entry in the test filed under Mus musculus [1] was “inactive”.
Consider `Cc1[nH]c2ccc(F)cc2c1CC(=O)Nc1ccncc1`, for which the IC50 in the test listed under Rattus norvegicus was determined as 10.1 µM. The inhibition result in the test listed under Mus musculus [1] was “inactive”.
As to `O=C(Cc1cn(Cc2ccc(F)cc2)c2ccc(Cl)cc12)Nc1ccncc1`, the figures for the IC50 in the test listed under Mus musculus [4], in the test filed under Rattus norvegicus and in the test filed under Mus musculus [5] were > 10 µM, 0.23 µM and 8.8 µM, respectively. For the same compound, in the test filed under Mus musculus [1], the inhibition entry is “inactive”. In the test listed under Mus musculus [3], this compound had an inhibition at 10 µM of 54%.
With `Cc1[nH]c2ccc(C(C)C)cc2c1CC(=O)Nc1ccncc1`, half-maximal inhibition in the test filed under Rattus norvegicus (IC50) required 2.8 µM. Moreover, the inhibition entry in the test filed under Mus musculus [1] was “inactive”.
`O=C(CCc1cn(Cc2ccc(F)cc2)c2ccc(Cl)cc12)Nc1ccncc1`: it took 1.3 µM to reach half-maximal inhibition in the test filed under Rattus norvegicus (IC50). In the test listed under Mus musculus [1], the inhibition entry is “inactive”. In the test listed under Mus musculus [3], this compound showed an inhibition at 10 µM of 41%.
On to `O=C(Cc1cn(Cc2ccc(F)cc2)c2cc(O)ccc12)Nc1ccncc1`, for which the inhibition at 10 µM in the test listed under Mus musculus [2] was found to be 29%; in the test listed under Mus musculus [3], 37%. Also, half-maximal inhibition in the test listed under Rattus norvegicus (IC50) was put at 0.94 µM.
For `O=C(CCc1cn(Cc2ccccc2)c2ccc(F)cc12)Nc1ccncc1`, in that order: 27%, 42% and 0.42 µM.
`COc1ccc2c(c1)c(CC(=O)Nc1ccncc1)c(C)n2Cc1ccc(F)cc1` returned an IC50 in the test listed under Rattus norvegicus of 5 µM. For the same compound, in the test filed under Mus musculus [1], the inhibition entry is “inactive”. In the test listed under Mus musculus [3], 10 µM produced 22% inhibition.
In the test listed under Rattus norvegicus, `O=C(CCc1cn(Cc2ccc(F)cc2)c2ccc(F)cc12)Nc1ccncc1` displayed an IC50 of 0.38 µM. Moreover, the inhibition entry in the test filed under Mus musculus [1] was “inactive”. The compound also registered an inhibition at 10 µM in the test filed under Mus musculus [3] of 37%.
In the test filed under Rattus norvegicus, `O=C(CCc1cn(Cc2ccccc2)c2ccc(Cl)cc12)Nc1ccncc1` registered an IC50 of 0.74 µM. In addition, in the test filed under Mus musculus [1], the inhibition entry was “inactive”.
For `COc1ccc(CCN2CCC(Nc3nc4ccccc4n3Cc3ccc(F)cc3)CC2)cc1` [ASTEMIZOLE], the IC50 in the test filed under Mus musculus [4] is 8 µM; in the test filed under Rattus norvegicus, 6.5 µM; in the test listed under Mus musculus [5] it was 3.3 µM. Also, the inhibition at 10 µM in the test listed under Mus musculus [2] was 66%; in the test listed under Mus musculus [3], 74%.
The compound `COc1ccc2c(c1)c(CCC(=O)Nc1ccncc1)cn2Cc1ccccc1` showed an IC50 in the test listed under Rattus norvegicus of 3.9 µM. Also, in the test listed under Mus musculus [1], the inhibition result is “inactive”.
In the case of `O=C(CCCc1cn(Cc2ccc(F)cc2)c2ccccc12)Nc1ccncc1`, the values for the inhibition at 10 µM in the test filed under Mus musculus [2] and in the test filed under Mus musculus [3] were 31% and 42%, respectively. In the test listed under Rattus norvegicus, this compound registered an IC50 of 0.51 µM.
As for `CC(C)c1ccc2c(c1)c(CC(=O)Nc1ccncc1)cn2Cc1ccc(F)cc1`, the inhibition entry in the test filed under Mus musculus [1] is “inactive”. The compound also registered an inhibition at 10 µM in the test listed under Mus musculus [3] of 23%.
Consider `Cc1c(CC(=O)Nc2ccncc2)c2cc(Cl)ccc2n1Cc1ccc(F)cc1`, for which the inhibition at 10 µM in the test listed under Mus musculus [2] was found to be 28%; in the test filed under Mus musculus [3], 26%.
As for `COc1ccc2[nH]cc(CC(=O)Nc3ccncc3)c2c1`, the IC50 in the test filed under Rattus norvegicus is > 10 µM. The inhibition entry in the test filed under Mus musculus [1] is “inactive”.
`CC(C)c1ccc2[nH]cc(CCC(=O)Nc3ccncc3)c2c1`: the IC50 in the test listed under Rattus norvegicus stood at 3.12 µM. For the same compound, the inhibition entry in the test listed under Mus musculus [1] is “inactive”. In the test filed under Mus musculus [3], this compound displayed an inhibition at 10 µM of 28%.
`O=C(Cc1cn(Cc2ccccc2)c2ccc(F)cc12)Nc1ccncc1` registered an IC50 in the test listed under Rattus norvegicus of 0.06 µM. Moreover, the inhibition entry in the test filed under Mus musculus [1] is “inactive”. The inhibition at 10 µM in the test listed under Mus musculus [3] was determined as 48%.
With `O=C(CCc1cn(Cc2ccc(F)cc2)c2ccccc12)Nc1ccncc1`, the inhibition at 10 µM in the test listed under Mus musculus [2] came to 2.9%; in the test listed under Mus musculus [3], 22%. In the test filed under Rattus norvegicus, this compound gave an IC50 of 0.22 µM.
Regarding `Cc1c(CC(=O)Nc2ccncc2)c2cc(C(C)C)ccc2n1Cc1ccc(F)cc1`, in the test listed under Rattus norvegicus, the midpoint of inhibition, the IC50, lay at 6.9 µM. For the same compound, the inhibition result in the test listed under Mus musculus [1] is “inactive”.
On the same counts, the results for `O=C(Cc1c[nH]c2ccc(F)cc12)Nc1ccncc1` are > 10 µM and “inactive”.
As for `COc1ccc2c(CC(=O)Nc3ccncc3)cn(Cc3ccc(F)cc3)c2c1`, the IC50 in the test filed under Mus musculus [4] came to 9.8 µM; in the test listed under Rattus norvegicus, 0.33 µM; in the test filed under Mus musculus [5], 2.28 µM. Moreover, the inhibition at 10 µM in the test filed under Mus musculus [2] came to 51%; in the test listed under Mus musculus [3], 76%.
As for `O=C(Cc1cn(-c2ccc(F)cc2)c2ccccc12)Nc1ccncc1`, the inhibition at 10 µM came to 31% in the test filed under Mus musculus [2] and 48% in the test filed under Mus musculus [3]. For the same compound, the IC50 in the test filed under Rattus norvegicus turned out to be 0.302 µM.
In the test filed under Rattus norvegicus, `O=C(CCc1c[nH]c2ccc(F)cc12)Nc1ccncc1` registered a half-maximal inhibitory concentration (IC50) of 2.21 µM. The inhibition entry in the test listed under Mus musculus [1] was “inactive”. Moreover, in the test listed under Mus musculus [3], at 10 µM the inhibition was 25%.
In the case of `COc1ccc2c(c1)c(CC(=O)Nc1ccncc1)cn2Cc1ccccc1`, the inhibition at 10 µM in the test filed under Mus musculus [2] was 33%; in the test listed under Mus musculus [3], 38%. The compound also had an IC50 in the test listed under Rattus norvegicus of 2.8 µM.
For the compound `O=C(Cc1cn(Cc2ccc(F)cc2)c2ccc(F)cc12)Nc1ccncc1`, the inhibition entry in the test listed under Mus musculus [1] is “inactive”. Moreover, in the test filed under Mus musculus [3], at 10 µM the inhibition was 43%.
With `Cc1c(CC(=O)Nc2ccncc2)c2cc(F)ccc2n1Cc1ccccc1`, the IC50 in the test listed under Rattus norvegicus was 0.48 µM. The inhibition entry in the test filed under Mus musculus [1] was “inactive”. The compound further yielded an inhibition at 10 µM in the test filed under Mus musculus [3] of 41%.

The values above are taken from ChEMBL document CHEMBL1132585, “New N-(pyridin-4-yl)-(indol-3-yl)acetamides and propanamides as antiallergic agents” (J Med Chem, 1999).
